Test results as given in the EternaBench riboswitch data.

Tested on: MS2 coat protein
Assay: apparent Kd, MS2 coat protein; higher = weaker binding; RNA-MaP array; FMN 200 µM where present
Procedure, shortened: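 Binding was read on Illumina sequencing-chip clusters where stalled E. coli RNA polymerase had transcribed each design. A titration of SNAP-549-labelled MS2 coat protein began at 0.7 or 1.5 nM and doubled to 3 µM, once without ligand and once with constant ligand, in 100 mM Tris-HCl pH 7.5, 80 mM KCl, 4 mM MgCl2, BSA, DTT, yeast tRNA and Tween-20. The apparent Kd is the median of filtered per-cluster binding-curve fits, based on green signal normalised to red-channel RNA signal and control-cluster median Fmax.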

[1] = designed as: OFF switch for flavin mononucleotide, no ligand
[2] = ligand present: flavin mononucleotide, designed as: OFF switch for flavin mononucleotide
[3] = designed as: ON switch for flavin mononucleotide, no ligand
[4] = ligand present: flavin mononucleotide, designed as: ON switch for flavin mononucleotide

Sequence: GGGUGUGAAGGAUAUACAUGAGGAUCACCCAUGUGAGAGGAGGAGGUUGAGGAGGUUGGUAGAAGGUCAGGAGG
- apparent Kd [1]: 169 nM
- apparent Kd [2]: 142 nM

Sequence: AGAGAGUGACAGAAGGGCAAGCUCGAAAGCGGAGAACGCGAACGAGCUUGCAGGAUAUGUUGAACAUGAGGAUCACCCAUGUCA
- apparent Kd [3]: 7.79 nM
- apparent Kd [4]: 6.41 nM

Sequence: GUACCUUAUGAGAAGGCGAUCAUAAAACAUGAUCGAGGAUAUCAUGUAAACAUGAGGAUCACCCAUGUAUGGGUAUUAUGGUAC
- apparent Kd [3]: 68.7 nM
- apparent Kd [4]: 17.5 nM

Sequence: GGAGCAAGUGUCAGGAUAUCGUGGUCGAUAGAUCACGAGAAGGGACAUGAGGAUCACCCAUGUGUCCUAGCUCC
- apparent Kd [1]: 262 nM
- apparent Kd [2]: 484 nM

Sequence: AGCGUGUAAGGAUAUACGUCGGAUAGCGAAUGCUGUCCGUAGUAGAAGGUACAUGAGGAUCACCCAUGUGUCCA
- apparent Kd [1]: 25.1 nM
- apparent Kd [2]: 94.1 nM

Sequence: ACAUUGUUACAGGAUAUCGUUGGUUUUAUCCUGCGAGAAGGGUAUACAUGAGGAUCACCCAUGUUAUCCUCAUU
- apparent Kd [1]: 18.7 nM
- apparent Kd [2]: 21.8 nM

Sequence: ACGCUUUGGGAGAAGGUACGUUAAUUAUUUUCCACAUGAGGAUCACCCAUGUAAGGAUAUCCCGGCGUGAAAUAGGCUACAGCA
- apparent Kd [1]: 6.71 nM
- apparent Kd [2]: 8.08 nM

Sequence: GUAUUUAUAUAAGGAUAUAAGUCUAGGACAUGAGGAUCACCCAUGUGUGUCUUAGAAGGUAUAUAGGUAAUACUGUUACAGUAA
- apparent Kd [3]: 86.1 nM
- apparent Kd [4]: 23.6 nM

Sequence: AAUAACAGAGGAUAUACUGUUUUAUGUAUUUAUUAUUUUAAACAUGAGGAUCACCCAUGUAGAAGGCUGAAUAA
- apparent Kd [1]: 21.9 nM
- apparent Kd [2]: 18.6 nM

Sequence: GCAUCCAAUGUGAGGAUAUACCUCUGGAUACAUAGGUAGAAGGCACAUGAGGAUCACCCAUGUCCUAAGGAUGC
- apparent Kd [1]: 130 nM
- apparent Kd [2]: 149 nM

Sequence: CGCUACGUUUCGUAGCAGUGUCAUCGAGAAGGCCCUGACAUGAGGAUCACCCAUGUUGUUACAUGGGAGGAUAUCGAUGAUACU
- apparent Kd [3]: 13.4 nM
- apparent Kd [4]: 5.25 nM

Sequence: GAGUGACAUGAGGAUCACCCAUGUGAGGAUAUCGGACGGACCAAGUUAACAUCCGCCGCGAGAAGGCACAUCGG
- apparent Kd [1]: 114 nM
- apparent Kd [2]: 31.1 nM

Sequence: UGGUACAUGGGAGGAUAUCCUCAAGACAUGAGGAUCACCCAUGUAAAUUAUAAGCCGAAAGGCAUGGAGAAGGCCCAUGUACCU
- apparent Kd [3]: 96.3 nM
- apparent Kd [4]: 20.2 nM

Sequence: UUACUAUUGCAGAAGGCUAAAUAAUAUAUAAAUGGAGGAUAUGCAACAUGAGGAUCACCCAUGUUUCACCCAUAUGAGGAUCAC
- apparent Kd [1]: 7.7 nM
- apparent Kd [2]: 9.14 nM

Sequence: GCUGACGAUGUAGGAUAUCUCGACGAUAAGUCGAGAGAAGGACAUGAGGAUCACCCAUGUCUCCAAACGUCAGCGAGGAAACUC
- apparent Kd [1]: 16.1 nM
- apparent Kd [2]: 16.4 nM

Sequence: CUUCUGUGAGGAUAUUGACCAGUAGCUGACCUAGUACUGGAUGAGAAGGCACAUGAGGAUCACCCAUGUGGCAC
- apparent Kd [1]: 19.5 nM
- apparent Kd [2]: 104 nM

Sequence: GAGGCCCAGGAAGGUAGAAUGAGCAGAAGGCAACGAAGCGUGAUCGACAUGAGGAUCACCCAUGUUGAGGAUAUGCGCCUCCAC
- apparent Kd [1]: 63.1 nM
- apparent Kd [2]: 178 nM

Sequence: UUAUUAUAUGUAGGAUAUGCAUAUUAUUAUUAUGCAGAAGGACAUGAGGAUCACCCAUGUAUAUUGUUGUUGUAUAUUAUAUAU
- apparent Kd [1]: 25.1 nM
- apparent Kd [2]: 30.4 nM

Sequence: AUAUGGGCCCAGAAGGUGCCAGCGAGAGCUGCACAUGAGGAUCACCCAUGUUGUCGGUGACGACGCAAGGAUAUGGGCCCAUAU
- apparent Kd [3]: 22.1 nM
- apparent Kd [4]: 6.26 nM

Sequence: AAUAUAAAGAGCUGGAACCUAAUAACAUGAGGAUCACCCAUGUAGGAUAUCAGCACGAUAAGUGCUGAGAAGGACAUCCAGCUC
- apparent Kd [1]: 14.7 nM
- apparent Kd [2]: 14.8 nM

Sequence: AUAUAACAUGAGGAUCACCCAUGUCAACAAAGUCGAGGAUAUGGGCAAAUAAAAUAAGAACCAGAAGGCGAAUAAU
- apparent Kd [3]: 291 nM
- apparent Kd [4]: 51.9 nM

Sequence: AUCCUGCGAGGAUAUACAUAGUUUUUUUCGUUUUGUCUCGAACAUGAGGAUCACCCAUGUAGAAGGUGCUUCAC
- apparent Kd [1]: 71.5 nM
- apparent Kd [2]: 66.9 nM

Sequence: ACUAGAUGAGGAUAUGCAUAUUUUCGUGUUCUUCUAGAUUAACAUGAGGAUCACCCAUGUAGAAGGCGUCAAUA
- apparent Kd [1]: 16.1 nM
- apparent Kd [2]: 18.9 nM

Sequence: UUGGACGUCGUAGGAUAUGUAGGAUAUUCCUACAUGAGGAUCACCCAUGUUGACAUGGAAGAAGGUCAGAAGGACGAUGUCCAU
- apparent Kd [3]: 344 nM
- apparent Kd [4]: 559 nM

Sequence: UAUUCUAGAUAGGAUAUACUUUUUUUUUUUUUCGUAGAAGGAUCUACAUGAGGAUCACCCAUGUUUUCAGCAGU
- apparent Kd [1]: 44.5 nM
- apparent Kd [2]: 38.4 nM

Sequence: UCAAGUAUGUAGGAUAUCGAUGUCCUUGGACAUCGAGAAGGACGUACAUGAGGAUCACCCAUGUAACUUGCAUG
- apparent Kd [1]: 219 nM
- apparent Kd [2]: 278 nM

Sequence: CUAUGCCGAACAGGAUAUUCGAUCAAAAGGAUAGAAGAAGGGUUACAUGAGGAUCACCCAUGUAUGCACAUGAGGAUCCCUUAA
- apparent Kd [1]: 255 nM
- apparent Kd [2]: 296 nM

Sequence: UCUCGUUUCGCAGGAUAUGCUGGUCGGUCAUAAACCGGCCACAUGAGGAUCACCCAUGUGCCACAGCAGAAGGGUGACACUAGA
- apparent Kd [3]: 543 nM
- apparent Kd [4]: 59 nM

Sequence: GCGUAAGUCACAGGAUAUCCAACAUGAGGAUCACCCAUGUAAAAGUGCCGCACUAGAAUGCGACUGGAGAAGGGUGAUUCGUCG
- apparent Kd [3]: 50.3 nM
- apparent Kd [4]: 27.5 nM

Sequence: ACGUUUAAUACAGGAUAUGUUAAUAUACAAUAGAUUGGAUAUUACUUAAUUACAGAAGGGUAGAACAUGAGGAUCACCCAUGUA
- apparent Kd [3]: 329 nM
- apparent Kd [4]: 239 nM

Sequence: AAGAAUAGAAAGAUUAAUAUGAAUACAUGAGGAUCACCCAUGUAGGAUAUCGACGUCAAUGACGUCGAGAAGGACAAAAUAAAU
- apparent Kd [1]: 9.44 nM
- apparent Kd [2]: 9.55 nM

Sequence: UGGGCCCGAACAGGAUAUGUAACCAGUCCCUCACAUGAGGAUCACCCAUGUCCAAGGGCUCGAAGGCAGAAGGGUUAAGGCUGU
- apparent Kd [3]: 740 nM
- apparent Kd [4]: 138 nM

Sequence: AUCAGCUUGACAGGAUAUACAUGUCAGCGAAAGCUGACUAUCUUAAUAACAUGAGGAUCACCCAUGUAGAAGGGUCGAGCUGAU
- apparent Kd [1]: 16.9 nM
- apparent Kd [2]: 26.4 nM

Sequence: UCGCUGCGAGGAUAUACGUGCGCGCGCGCGCGCGCGCGCGUACAUGAGGAUCACCCAUGUAGAAGGCGCGCUGC
- apparent Kd [1]: 17.1 nM
- apparent Kd [2]: 17.1 nM

Sequence: GCAUUGAGUGUGAGGAUAUGCUGGUCCUUGGAUCAGCAGAAGGCACAUGAGGAUCACCCAUGUGAAUACAAUGC
- apparent Kd [1]: 20.9 nM
- apparent Kd [2]: 116 nM

Sequence: GCAGAACAUGAGGAUCACCCAUGUCUCUAAUAUCGAGGAUAUGGGCACGGUAUAUCCGAACCAGAAGGCGAACUGC
- apparent Kd [3]: 272 nM
- apparent Kd [4]: 60 nM

Sequence: GUGUUGUAUGUAGGAUAUGCAUACUGUUAGUAUGCAGAAGGACAUGAGGAUCACCCAUGUAUAUUAUUAUUAUAUAUCAUACAU
- apparent Kd [1]: 21.1 nM
- apparent Kd [2]: 36.8 nM

Sequence: CACGGUGAUGUAGGAUAUACGCUGGAAUACAGCGUAGAAGGACAUGAGGAUCACCCAUGUAGAGUGUCUCCAAAUAACACCGUG
- apparent Kd [1]: 43 nM
- apparent Kd [2]: 293 nM

Sequence: AUAUUUAUUUAGAAGGACAUGAGGAUCACCCAUGUCGCUGGGCGCGGGAAACCGUGCCCGGCCAUGUAGGAUAUAGAUAGAUAU
- apparent Kd [1]: 8.78 nM
- apparent Kd [2]: 9.88 nM

Sequence: UGUUUUCAUGUAGGAUAUGCUUGUCGUAGAUACGCAGAAGGACAUGAGGAUCACCCAUGUUAAUGCGACAGAUUUUAGUUUCUU
- apparent Kd [1]: 19.6 nM
- apparent Kd [2]: 62 nM

Sequence: AUAAUUUUAUAUAUCAUUUUAAUCAGAAGGCAUAACAUGAGGAUCACCCAUGUAAAUUAUUGUUAUGAGGAUAUGAUUUGGUUA
- apparent Kd [1]: 20.3 nM
- apparent Kd [2]: 72.2 nM

Sequence: CAGCGAUAGCUGAACAAUCUAUCACAGGAUAUUCAUGAAACAUGAGGAUCACCCAUGUGAAAUUGGGAGAAGGGUGAUAGAUUG
- apparent Kd [3]: 12.7 nM
- apparent Kd [4]: 5.36 nM

Sequence: GGAUAGGACAGAGGAUAUACGUGCCAGAGAUACUAGCAAAAUUUCCUCACAUGAGGAUCACCCAUGUAGAAGGCUGUCCUAUCG
- apparent Kd [1]: 33.6 nM
- apparent Kd [2]: 293 nM

Sequence: CCUUCAGCGAACGAUACGAAUGGACAUGAGGAUCACCCAUGUAGAAGGACAGGAGAAUAACGACUGUAGGAUAUACAUUUAGUG
- apparent Kd [1]: 22.3 nM
- apparent Kd [2]: 28.6 nM

Sequence: UCAUGUUAGCAGGAUAUGCUAUUUAUUUUUUAUGCAGAAGGGCUUACAUGAGGAUCACCCAUGUAUUAAGUUUU
- apparent Kd [1]: 154 nM
- apparent Kd [2]: 19.1 nM

Sequence: UUCCUACAUGAGGAUCACCCAUGUCAGGAUAUCUCCUCACUGCGCUUGCGCAGUGAAUAGAGAAGGGACAGGCU
- apparent Kd [1]: 14.9 nM
- apparent Kd [2]: 19.3 nM

Sequence: GCUAAUUAGUGAGGAUAUACAUAAUUUAUUACUGUAGAAGGCACAAACCUCAAGACAUGAGGAUCACCCAUGUGGUAUUUAAGC
- apparent Kd [1]: 151 nM
- apparent Kd [2]: 394 nM

Sequence: GUUUAGUGAGGAUAUGUGGCGUAGAUCGAGCGCGGUCGGCUACAGAAGGCACAUGAGGAUCACCCAUGUUUCUC
- apparent Kd [1]: 59.5 nM
- apparent Kd [2]: 372 nM

Sequence: GUGUUUGAUGAGGAUAUCGUUGUGGGUAUAUAGCGAGAAGGCAUUACAUGAGGAUCACCCAUGUAGUGUGGGUU
- apparent Kd [1]: 26.2 nM
- apparent Kd [2]: 49.4 nM

Sequence: UUGGACGUCGUAGGAUAUGUAGGAUAUUCCUACAUGAGGAUCACCCAUGUUGACAUGGAAGAAGGACCGAAGGACGAUGUCCAU
- apparent Kd [3]: 148 nM
- apparent Kd [4]: 691 nM

Sequence: AAAACAUGAGGAUCACCCAUGUAAAGAUCGGUUAAUAGAGGUGAGGAUAUACGAACUUUUGGGUAGUAGAAGGCACUGGGUACA
- apparent Kd [3]: 58.1 nM
- apparent Kd [4]: 44 nM

Sequence: GUAUCUCCUGACAUGAGGAUCACCCAUGUUUAAUUAUUAAAUCAGGAUAUCCUCUCGAAACGAGAGGAGAAGGGAUAAGAUACU
- apparent Kd [3]: 5.66 nM
- apparent Kd [4]: 5.72 nM

Sequence: AUGCCUUAUGUAGGAUAUGCAUAGAGUUGCUAUGCAGAAGGACAUGAGGAUCACCCAUGUAUGUAUACCUUACAUAUCUGGCAU
- apparent Kd [1]: 8.34 nM
- apparent Kd [2]: 30.8 nM

Sequence: AUUAUAAAGUCAGGAUAUCGGUUUAUAAUAUUACGAGAAGGGACAUGAGGAUCACCCAUGUAUUAACACUACUAUGUCAACUAA
- apparent Kd [1]: 46.6 nM
- apparent Kd [2]: 43.4 nM

Sequence: CUUCGACAUGAGGAUCACCCAUGUCAGGAUAUUGUGUAUCGGGUUUUUUACGGAAAGGCGAGAAGGGAUGUGUG
- apparent Kd [1]: 27.6 nM
- apparent Kd [2]: 22.3 nM
